Screening data as filed in PubChem.
INS-1E ATP HTS: preserves ATP levels in cytokine-treated INS-1E cells; INS-1E cytokine-induced death, ATP luminescence, 48 h; normalised: neutral wells 0, positive control 100; hit rate 0.1% among 20,000; protection from cytokine-induced ATP loss, % at 10 µM;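 active = mean replicate protection from cytokine-induced ATP loss at least 50% and at least 75% of replicates each reaching 50%; inconclusive = meets only one of the two criteria, mean or replicate share; inactive = fails both the mean and replicate share criteria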
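Material: INS-1E rat cells; Quantity: 8000 cells/well; Buffer or medium: phenol-red-free RPMI with 5% fetal bovine serum; Probe or stimulus: cytokine cocktail of IFN-γ, TNF-α and IL-1β; Compound dosing: single test concentration per compound, delivered by pin transfer; Incubation: 48 h co-treatment, 10 min post-lysis read; Signal: CellTiter-Glo luminescence.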
T cruzi intra: blocks T. cruzi growth inside host cells. hit rate 4.9% among 22,000. AID 651903. activity score (inhibition), % at 5.01 µM. intracellular Trypanosoma cruzi in host cells, plate reader; in the data active = activity score above about 55%; inconclusive = no clear call, values can overlap the other calls;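 also: parasites and compound incubated about four days before reading; 0% = median of neutral control wells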
A1 apoptosis 2: A1 inhibition read as caspase activation | MEF A1-2A-BIM cells, caspase-Glo luminescence, 3 h; percent of clofoctol response, DMSO zero | caspase activation, % (test concentration not listed) | 24,000 tested, under 10 active; in the data active = caspase activation above about 5.9%; inconclusive = no clear call, values can overlap the other calls; inactive = below about 2.2%
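Material: A1-2A-BIM-expressing MEF cells. Buffer or medium: RPMI-1640 plus 10% FBS. Incubation: cells settled overnight, compound exposure 3 h at 37 °C, 5% CO2. Signal: Caspase-Glo 3/7 luminescence, 1 h at room temperature.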
* hit, by the source's call; u = inconclusive; x = no result given. Shown is part of a subset that was picked to be rich in hits.

SMILES | INS-1E ATP HTS | T cruzi intra | A1 apoptosis 2
C[C@H]1CN([C@@H](C)CO)C(=O)c2cccc(NC(=O)c3ccc(-c4nccs4)cc3)c2O[C@H]1CN(C)Cc1ccc(Oc2ccccc2)cc1 | -24 | 41 | -2
C[C@H](CO)N1C[C@H](C)[C@@H](CN(C)Cc2cccc(O)c2)OCc2cn(nn2)CCCC1=O | x | -8 | x
CNC[C@@H]1OCCCC[C@H](C)Oc2ccc(N(C)C)cc2C(=O)N([C@H](C)CO)C[C@H]1C | x | x | 0
C[C@@H]1CN([C@@H](C)CO)C(=O)c2cccc(NC(=O)c3cnccn3)c2O[C@@H]1CN(C)Cc1ccc(C(=O)Nc2ccccc2N)cc1 | 35 | 72* | x
O=C(Nc1ccccc1)C1=C[C@@H](c2ccc3c(c2)Cc2ccccc2-3)C[C@@H](OCc2ccc(CO)cc2)O1 | x | x | -1
COc1ccc(CN(C)C[C@@H]2Oc3ccc(NS(=O)(=O)c4ccc(OC)cc4)cc3CC(=O)N([C@@H](C)CO)C[C@H]2C)cc1 | x | x | -1
COc1ccc(S(=O)(=O)Nc2ccc3c(c2)CC(=O)N([C@H](C)CO)C[C@@H](C)[C@H](CN(C)Cc2ccccc2)O3)cc1 | 3 | 66* | 0
C[C@H](CO)N1C[C@H](C)[C@H](CN(C)Cc2ccncc2)Oc2ncc(-c3ccc(F)cc3)cc2C1=O | x | 7 | 0
C[C@H]1CN([C@@H](C)CO)C(=O)c2cccc(NC(=O)C3CCCCC3)c2O[C@H]1CN(C)Cc1ccc(C(=O)Nc2ccccc2N)cc1 | 3 | 66* | x
C[C@@H]1CN([C@H](C)CO)C(=O)c2cc(NS(=O)(=O)c3cccs3)ccc2O[C@H]1CN(C)C(=O)Nc1ccc(C(F)(F)F)cc1 | -4 | -5 | x
C[C@@H]1CN([C@H](C)CO)C(=O)c2cc(NS(=O)(=O)c3cccs3)ccc2O[C@@H]1CN(C)Cc1ccc(C(=O)Nc2ccccc2N)cc1 | 30 | 64* | x
C[C@H](CO)N1C[C@H](C)[C@@H](CN(C)Cc2ccc(C(F)(F)F)cc2)Oc2ccc(NS(=O)(=O)c3cccs3)cc2C1=O | -12 | 60* | -1
C[C@H](CO)N1C[C@H](C)[C@H](CN(C)Cc2ccccc2)Oc2c(NC(=O)c3nc4ccccc4s3)cccc2C1=O | -26 | 49 | 1
COc1ccc(NC(=O)Nc2ccc3c(c2)C(=O)N([C@H](C)CO)C[C@@H](C)[C@@H](CN(C)S(=O)(=O)c2ccc(F)cc2)OCCCC[C@H](C)O3)cc1 | x | x | 0
C[C@@H]1CN([C@H](C)CO)C(=O)c2cc(NS(=O)(=O)c3cccs3)ccc2O[C@H]1CN(C)Cc1ccc(C(=O)Nc2ccccc2N)cc1 | x | x | 0
C[C@@H]1CCCCO[C@@H](CN(C)C(=O)Nc2ccc(C(F)(F)F)cc2)[C@@H](C)CN([C@H](C)CO)C(=O)c2cc(NS(=O)(=O)c3cccs3)ccc2O1 | -13 | 57* | 0
C[C@@H]1CN([C@@H](C)CO)C(=O)c2cc(NC(=O)CCN3CCOCC3)ccc2O[C@@H]1CN(C)C(=O)Nc1ccccc1 | 1 | -13 | 0
COC(=O)CCCCCCC(=O)N/N=C/c1ccc(-c2ccccc2)c(F)c1 | 5 | 1 | -2
C[C@@H]1CN([C@@H](C)CO)C(=O)c2cccc(NC(=O)c3cnccn3)c2O[C@@H]1CN(C)C(=O)Nc1cccc2ccccc12 | 7 | 2 | 0
C[C@H](CO)N1C[C@H](C)[C@H](CN(C)Cc2ccc(-c3ccccc3)cc2)Oc2c(NC(=O)c3ccncc3)cccc2C1=O | -12 | 68* | -1
C[C@@H]1CN([C@H](C)CO)C(=O)Cc2cc(NS(=O)(=O)c3ccc(Cl)cc3)ccc2O[C@H]1CN(C)Cc1ccc(Cl)c(Cl)c1 | 5 | 65* | x
O=C(NO)c1cccc(C(=O)N/N=C/C(Br)=C/c2ccccc2)c1 | 2 | -38 | -3
Cc1ccc(S(=O)(=O)Nc2cccc3c2O[C@@H](CN(C)C(=O)NC2CCCCC2)[C@@H](C)CN([C@@H](C)CO)C3=O)cc1 | 5 | 17 | 1
C[C@H]1CN([C@@H](C)CO)C(=O)c2cc(NS(=O)(=O)c3ccccc3)ccc2O[C@@H]1CN(C)Cc1ccc(-c2ccccc2)cc1 | -24 | 67* | 0
CNC[C@H]1Oc2ccc(NC(=O)Cn3cnnn3)cc2C(=O)N([C@@H](C)CO)C[C@H]1C | 9 | -4 | x
C[C@@H]1CN([C@H](C)CO)C(=O)c2cccc(NS(=O)(=O)c3ccc(Cl)cc3)c2O[C@H]1CN(C)Cc1ccccc1 | 3 | -16 | 1
